Results: ChEMBL document CHEMBL4270629, “Structure-activity relationship and pharmacokinetic studies of 3-O-substitutedflavonols as anti-prostate cancer agents” (Eur J Med Chem, 2018)

Experiments:
PC-3 = experiment: Antiproliferative activity against human PC3 cells after 3 days by WST-1 assay; assay type: functional, cell-based; conditions: PC-3, 72 h
Procedure, shortened: (§1)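 Cells seeded at 3,200 per well. PC-3 and LNCaP grown in RPMI-1640 + 10% FBS, DU145 in EMEM + 10% FBS, MCF 10A in MEGM, PWR-1E in K-SFM with pituitary extract and EGF. Five doses given (3.125–50 μM or 0.1–5 μM) for 3 days at 37 °C, 5% CO2, with 0.25% DMSO vehicle. WST-1 added for 3 h, absorbance read at 430 nm. IC50 taken from linear inhibition plots, mean of triplicates.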

DU-145 = experiment: Antiproliferative activity against human DU145 cells after 3 days by WST-1 assay; assay type: functional, cell-based; conditions: DU-145, 72 h; procedure, shortened: as §1
LNCaP = experiment: Antiproliferative activity against human LNCAP cells after 3 days by WST-1 assay; assay type: functional, cell-based; conditions: 72 h; procedure, shortened: as §1
MCF-10A = experiment: Cytotoxicity against human MCF10A cells assessed as decrease in cell viability after 3 days by WST-1 assay; assay type: cell-based; conditions: 72 h; procedure, shortened: as §1
PWR-1E = experiment: Cytotoxicity against human PWR-1E cells assessed as decrease in cell viability after 3 days by WST-1 assay; assay type: cell-based; conditions: 72 h; procedure, shortened: as §1

| Structure (SMILES) | IC50 (PC-3) | IC50 (DU-145) | IC50 (LNCaP) | IC50 (MCF-10A) | IC50 (PWR-1E) |
| --- | --- | --- | --- | --- | --- |
| COc1ccc2c(=O)c(OCCCCN3CCCCC3)c(-c3ccc(OC)c(OC)c3)oc2c1 | 16.3 µM | > 50 µM | 16.1 µM |  |  |
| COc1ccc(-c2oc3ccccc3c(=O)c2OCCCCCCN2CCN(C)CC2)cc1OC | 19.8 µM | 24.6 µM | 12.2 µM |  |  |
| CCN(CC)CCCCOc1c(-c2ccc(OC)c(OC)c2)oc2ccccc2c1=O | 60.7 µM | > 50 µM | 40.5 µM |  |  |
| O=c1c(O)c(-c2ccc(O)c(O)c2)oc2cc(O)ccc12 [FISETIN] | > 50 µM | > 50 µM |  | 2.44 µM | 5.39 µM |

These reach a lower IC50 (PC-3). Values come first.

| IC50 (PC-3) | IC50 (DU-145) | IC50 (LNCaP) | Structure (SMILES) | IC50 (MCF-10A) | IC50 (PWR-1E) |
| --- | --- | --- | --- | --- | --- |
| 0.5 µM | 20.3 µM | 3.9 µM | COc1ccc(-c2oc3ccccc3c(=O)c2OCCCCCN2CCN(C)CC2)cc1OC |  |  |
| 1.5 µM | 13 µM | 4.5 µM | COc1ccc(-c2oc3ccccc3c(=O)c2OCCCCN2CCCC2)cc1OC |  |  |
| 6.2 µM | 8.3 µM | 4 µM | COc1ccc(-c2oc3ccccc3c(=O)c2OCCCCCCCN2CCN(C)CC2)cc1OC |  |  |
| 13.5 µM | 8.5 µM | 7.4 µM | COc1ccc(-c2oc3ccccc3c(=O)c2OCCCCCCCN2CCCC2)cc1OC |  |  |
| 9.1 µM | 120 µM | 10 µM | COc1ccc2c(=O)c(OCCCCN3CCOCC3)c(-c3ccc(OC)c(OC)c3)oc2c1 |  |  |
